Test results published in ChEMBL document CHEMBL4715718, “Methyl Protodioscin, a Steroidal Saponin, Inhibits Neointima Formation in Vitro and in Vivo” (J Nat Prod, 2016).
The source made the active and inactive calls. No cut-off for these calls is given here.

What was measured:
A7R5 [1] = test: Down regulation of ERK1 expression in rat A7r5 cells at 3 to 9 uM after 24 hrs by Western blot analysis; type: functional, cell-based; conditions: dose 3-9 µM
Procedure, shortened: (§1)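 A7r5 rat aortic smooth muscle cells (DMEM, 10% FBS, 37 °C, 5% CO2) treated with 3, 6 or 9 μM in culture medium for 24 h. Lysed in 2% SDS/50 mM DTT/62.5 mM Tris-HCl pH 6.8 at 95 °C for 5 min. SDS-PAGE, PVDF transfer, 5% milk block, HRP secondary. Band expressed as % of control; mean ± SD, n = 3, one-way ANOVA.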

[2] = (§2) Inhibition of neointima formation of injured vessel in rat model of balloon injury induced neointimal hyperplasia assessed as area of intima at 6 uM administered as extravascular treatment and measured after 2 weeks by hematoxylin and eosin Y staining based histopathological analysis (reference value: 3346.4 +/-556.7 um2); type: functional
Procedure, shortened: (§3)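 Male rats (3–4 months, 300–350 g) were randomized into four groups: sham, balloon injury + PBS, and balloon injury + 3 μM or 6 μM compound. PBS or compound was given extravascularly in ice-cold 30% (w/v) pluronic F-127 gel. Arterial sections 5–10 μm thick (6 per block) were stained with hematoxylin and eosin Y. Intima, media and lumen areas and the intima/media ratio were measured by image analysis.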

A7R5 [3] = test: Down regulation of MMP-9 expression in rat A7r5 cells at 3 to 9 uM after 24 hrs by Western blot analysis; type: functional, cell-based; conditions: dose 3-9 µM; procedure, shortened: as §1
[4] = Antiproliferative activity against rat A7r5 cells assessed as reduction in cell viability after 24 hrs by MTT assay; conditions: A7R5, 24 h
[5] = as §2, with “of lumen” for “of intima”, “at 3” for “at 6”, “value: 6809.1 +/-820.8” for “value: 3346.4 +/-556.7”; type: functional; procedure, shortened: as §3
A7R5 [6] = test: Induction of apoptosis in rat A7r5 cells assessed as effect on Bcl2 protein expression at 3 to 9 uM after 24 hrs by Western blot analysis; type: functional, cell-based; conditions: dose 3-9 µM
Procedure, shortened: (§4)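 Bax and Bcl-2 in A7r5 cells are immunoblotted after treatment (3, 6 and 9 μM, 24 h) in culture medium. Lysis in SDS/DTT/Tris buffer pH 6.8 at 95 °C, then SDS-PAGE and PVDF. Bands are given relative to the 10% FBS control, and the Bax/Bcl-2 ratio is computed. Triplicate; one-way ANOVA.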

[7] = biological target: T1, Disintegrin and metalloproteinase domain-containing protein 15 (Rattus norvegicus) (UniProt Q9QYV0); test: Inhibition of ADAM15-mediated AKT phosphorylation in rat A7r5 cells at 3 to 9 uM after 24 hrs by western blot analysis; type: cell-based; conditions: dose 3-9 µM; procedure, shortened: as §1
T1 sequence (whole entry): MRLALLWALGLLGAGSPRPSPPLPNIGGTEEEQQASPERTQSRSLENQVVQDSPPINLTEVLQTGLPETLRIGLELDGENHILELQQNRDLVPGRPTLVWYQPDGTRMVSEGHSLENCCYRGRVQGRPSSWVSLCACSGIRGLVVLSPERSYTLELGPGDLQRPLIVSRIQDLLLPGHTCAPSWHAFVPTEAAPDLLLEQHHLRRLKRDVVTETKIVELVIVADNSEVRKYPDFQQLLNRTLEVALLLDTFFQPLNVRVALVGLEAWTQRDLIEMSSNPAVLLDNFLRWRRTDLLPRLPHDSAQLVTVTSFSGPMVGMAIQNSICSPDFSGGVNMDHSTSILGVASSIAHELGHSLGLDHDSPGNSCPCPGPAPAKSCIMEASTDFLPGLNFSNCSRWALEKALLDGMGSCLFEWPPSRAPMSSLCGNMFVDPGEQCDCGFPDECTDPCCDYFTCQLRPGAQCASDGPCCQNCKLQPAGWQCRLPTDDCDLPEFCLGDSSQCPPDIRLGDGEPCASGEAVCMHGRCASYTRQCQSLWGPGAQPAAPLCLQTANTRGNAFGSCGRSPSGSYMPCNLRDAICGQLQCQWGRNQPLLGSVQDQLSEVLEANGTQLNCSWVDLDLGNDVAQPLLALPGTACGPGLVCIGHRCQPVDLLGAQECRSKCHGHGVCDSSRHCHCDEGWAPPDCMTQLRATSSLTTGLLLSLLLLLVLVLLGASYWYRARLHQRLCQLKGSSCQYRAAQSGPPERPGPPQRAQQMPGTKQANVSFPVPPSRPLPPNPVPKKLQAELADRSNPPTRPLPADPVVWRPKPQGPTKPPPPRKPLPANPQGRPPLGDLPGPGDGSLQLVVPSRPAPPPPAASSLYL

[8] = (§5) Inhibition of neointima formation of injured vessel in rat model of balloon injury induced neointimal hyperplasia assessed as ratio of area of intima-to-media at 6 uM administered as extravascular treatment and measured after 2 weeks by hematoxylin and eosin Y staining based histopathological analysis (reference value: 1.98 +/-0.36); type: functional; procedure, shortened: as §3
A7R5 [9] = test: Down regulation of PI3K expression in rat A7r5 cells at 3 to 9 uM after 24 hrs by Western blot analysis; type: functional, cell-based; conditions: dose 3-9 µM; procedure, shortened: as §1
A7R5 [10] = test: Induction of apoptosis in rat A7r5 cells assessed as change in sub-G1 phase at 3 to 9 uM after 24 hrs by PI/RNase A staining based flow cytometric analysis; type: functional, cell-based; conditions: dose 3-9 µM
Procedure, shortened: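 A7r5 cells were plated at 1.0 × 10^5 per 10 cm dish and exposed to graded concentrations in DMEM with 10% FBS. They were trypsinized, fixed in ice-cold 70% ethanol overnight at −20 °C, then stained with PI/Triton X-100/RNase A at 37 °C for at least 30 min in the dark. Sub-G1, G0/G1, S and G2/M fractions were read by FACScan. Control: 10% FBS; n = 3.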

Rattus norvegicus [11] = test: Inhibition of neointima formation index of injured vessel in rat model of balloon injury induced neointimal hyperplasia at 3 to 6 uM administered as extravascular treatment and measured after 2 weeks by hematoxylin and eosin Y staining based histopathological analysis; type: functional; conditions: dose 3-6 µM; procedure, shortened: as §3
[12] = biological target: T1, Disintegrin and metalloproteinase domain-containing protein 15 (Rattus norvegicus); test: Inhibition of ADAM15-mediated ERK phosphorylation in rat A7r5 cells at 3 to 9 uM after 24 hrs by western blot analysis; type: cell-based; conditions: dose 3-9 µM; procedure, shortened: as §1
A7R5 [13] = test: Down regulation of AKT expression in rat A7r5 cells at 3 to 9 uM after 24 hrs by Western blot analysis; type: functional, cell-based; conditions: dose 3-9 µM; procedure, shortened: as §1
[14] = biological target: T1, Disintegrin and metalloproteinase domain-containing protein 15 (Rattus norvegicus); test: Inhibition of ADAM15-mediated MMP-9 activity in rat A7r5 cells at 6 uM after 24 hrs by gelatin zymography; type: cell-based
Procedure, shortened: (§6)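 Conditioned medium came from A7r5 cells (1.0 × 10^5 per 10 cm dish) held 24 h with the compound in DMEM/10% FBS. It ran under nonreducing conditions on 10% SDS-PAGE with 0.1% gelatin. Gels were washed in 2.5% Triton X-100 for 1 h, developed at 37 °C in pH 8.0 Tris/10 mM CaCl2 buffer, then Coomassie stained and destained. Clear bands were quantified as % of control; n = 3.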

[15] = as §5, with “at 3” for “at 6”; type: functional; procedure, shortened: as §3
A7R5 [16] = test: Induction of cell cycle arrest in rat A7r5 cells assessed as accumulation of cells at G0/G1 phase at 3 to 9 uM after 18 hrs by PI/RNase A staining based flow cytometric analysis; type: functional; conditions: dose 3-9 µM
[17] = as §2, with “of media” for “of intima”, “value: 1462.7 +/-393.9” for “value: 3346.4 +/-556.7”; type: functional; procedure, shortened: as §3
[18] = as §2, with “at 3” for “at 6”; type: functional; procedure, shortened: as §3
[19] = biological target: T1, Disintegrin and metalloproteinase domain-containing protein 15 (Rattus norvegicus); test: Inhibition of ADAM15-mediated MMP-9 activity in rat A7r5 cells at 9 uM after 24 hrs by gelatin zymography; type: cell-based; procedure, shortened: as §6
A7R5 [20] = test: Down regulation of MMP-2 expression in rat A7r5 cells at 3 to 9 uM after 24 hrs by Western blot analysis; type: functional, cell-based; conditions: dose 3-9 µM; procedure, shortened: as §1
A7R5 [21] = test: Induction of apoptosis in rat A7r5 cells assessed as effect on Bax protein expression at 3 to 9 uM after 24 hrs by Western blot analysis; type: functional, cell-based; conditions: dose 3-9 µM; procedure, shortened: as §4
A7R5 [22] = test: Inhibition of cell migration in rat A7r5 cells at 9 uM after 18 hrs by scratch wound healing assay; type: functional, cell-based
A7R5 [23] = test: Inhibition of cell migration in rat A7r5 cells at 6 to 9 uM after 16 hrs by crystal violet staining based transwell assay; type: functional; conditions: dose 6-9 µM
Procedure, shortened: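 Transwell, 8 μm pore: 1.2 × 10^4 A7r5 cells in the upper chamber attach for 2 h. The upper chamber then receives serum-free medium with compound, and the lower chamber 10% FBS medium with compound, for 16 h at 37 °C. Cells are fixed in formaldehyde, stained with crystal violet and counted in five random fields. Migration is given as % of control cell number.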

Rattus norvegicus [24] = test: Reduction in ADAM15 protein expression in VSMCs and injured arteries in rat model of balloon injury induced neointimal hyperplasia at 3 to 6 uM administered as extravascular treatment and measured after 2 weeks by Western blot analysis; type: functional; conditions: dose 3-6 µM
A7R5 [25] = test: Down regulation of ADAM15 protein translational level in rat A7r5 cells at 9 uM after 24 hrs by Western blot analysis; type: functional, cell-based; procedure, shortened: as §1
[26] = as §2, with “of lumen” for “of intima”, “value: 6809.1 +/-820.8” for “value: 3346.4 +/-556.7”; type: functional; procedure, shortened: as §3
A7R5 [27] = test: Induction of apoptosis in rat A7r5 cells assessed as effect on Bax/Bcl2 expression ratio at 3 to 9 uM measured after 24 hrs by Western blot analysis; type: functional, cell-based; conditions: dose 3-9 µM; procedure, shortened: as §4
A7R5 [28] = test: Down regulation of ERK2 expression in rat A7r5 cells at 3 to 9 uM after 24 hrs by Western blot analysis; type: functional, cell-based; conditions: dose 3-9 µM; procedure, shortened: as §1
[29] = biological target: T1, Disintegrin and metalloproteinase domain-containing protein 15 (Rattus norvegicus); test: Inhibition of ADAM15-mediated PI3K phosphorylation in rat A7r5 cells at 3 to 9 uM after 24 hrs by western blot analysis; type: cell-based; conditions: dose 3-9 µM; procedure, shortened: as §1
[30] = as §2, with “of media” for “of intima”, “at 3” for “at 6”, “value: 1462.7 +/-393.9” for “value: 3346.4 +/-556.7”; type: functional; procedure, shortened: as §3
A7R5 [31] = test: Down regulation of FAK expression in rat A7r5 cells at 3 to 9 uM after 24 hrs by Western blot analysis; type: functional, cell-based; conditions: dose 3-9 µM; procedure, shortened: as §1
[32] = biological target: T1, Disintegrin and metalloproteinase domain-containing protein 15 (Rattus norvegicus); test: Inhibition of ADAM15-mediated FAK phosphorylation in rat A7r5 cells at 3 to 9 uM after 24 hrs by western blot analysis; type: cell-based; conditions: dose 3-9 µM; procedure, shortened: as §1

CO[C@]1(CC[C@@H](C)CO[C@@H]2O[C@H](CO)[C@@H](O)[C@H](O)[C@H]2O)O[C@H]2C[C@H]3[C@@H]4CC=C5C[C@@H](O[C@@H]6O[C@H](CO)[C@@H](O[C@@H]7O[C@@H](C)[C@H](O)[C@@H](O)[C@H]7O)[C@H](O)[C@H]6O[C@@H]6O[C@@H](C)[C@H](O)[C@@H](O)[C@H]6O)CC[C@]5(C)[C@H]4CC[C@]3(C)[C@H]2[C@@H]1C [METHYLPROTODIOSCIN]
inhibition (A7R5 [1]): Active | Activity [2]: 912.4 um2 | inhibition (A7R5 [3]): Active | IC50 [4]: 9 µM | Activity [5]: 4730.4 um2 | Activity (A7R5 [6]): inactive | inhibition [7]: Active | Ratio [8]: 0.34 | inhibition (A7R5 [9]): Active | Activity (A7R5 [10]): inactive | inhibition (Rattus norvegicus [11]): Active | inhibition [12]: Active | inhibition (A7R5 [13]): Active | inhibition [14]: Active | Ratio [15]: 0.92 | Activity (A7R5 [16]): Active | Activity [17]: 1164.2 um2 | Activity [18]: 1828.4 um2 | inhibition [19]: Active | inhibition (A7R5 [20]): Active | Activity (A7R5 [21]): inactive | inhibition (A7R5 [22]): Active | inhibition (A7R5 [23]): Active | inhibition (Rattus norvegicus [24]): Active | inhibition (A7R5 [25]): Active | Activity [26]: 3076.6 um2 | Activity (A7R5 [27]): inactive | inhibition (A7R5 [28]): Active | inhibition [29]: Active | Activity [30]: 1902 um2 | inhibition (A7R5 [31]): Active | inhibition [32]: Active
